High-throughput results (PubChem)
PostGolgi ctrl: growth inhibition of yeast control strain, primary screen, counter-screen for post-Golgi transport modulator project | efflux-deficient yeast background strain, growth absorbance A615, 16 h | inhibition, % at 10 µM | 98,000 tested, 5% active | AID 738, 2007
FAK blocker: FAK kinase inhibitors, primary screen, biochemical | Focal adhesion kinase 1 (Homo sapiens), Q05397 | inhibition, %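 (tested at 7 µM)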 | biochemical FAK kinase activity assay | 97,000 tested, 0.84% active; in the data active = inhibition above about 19%;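 also: 0% = DMSO and 100% = reference compound high control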
Target sequence (Q05397 whole entry, looked up): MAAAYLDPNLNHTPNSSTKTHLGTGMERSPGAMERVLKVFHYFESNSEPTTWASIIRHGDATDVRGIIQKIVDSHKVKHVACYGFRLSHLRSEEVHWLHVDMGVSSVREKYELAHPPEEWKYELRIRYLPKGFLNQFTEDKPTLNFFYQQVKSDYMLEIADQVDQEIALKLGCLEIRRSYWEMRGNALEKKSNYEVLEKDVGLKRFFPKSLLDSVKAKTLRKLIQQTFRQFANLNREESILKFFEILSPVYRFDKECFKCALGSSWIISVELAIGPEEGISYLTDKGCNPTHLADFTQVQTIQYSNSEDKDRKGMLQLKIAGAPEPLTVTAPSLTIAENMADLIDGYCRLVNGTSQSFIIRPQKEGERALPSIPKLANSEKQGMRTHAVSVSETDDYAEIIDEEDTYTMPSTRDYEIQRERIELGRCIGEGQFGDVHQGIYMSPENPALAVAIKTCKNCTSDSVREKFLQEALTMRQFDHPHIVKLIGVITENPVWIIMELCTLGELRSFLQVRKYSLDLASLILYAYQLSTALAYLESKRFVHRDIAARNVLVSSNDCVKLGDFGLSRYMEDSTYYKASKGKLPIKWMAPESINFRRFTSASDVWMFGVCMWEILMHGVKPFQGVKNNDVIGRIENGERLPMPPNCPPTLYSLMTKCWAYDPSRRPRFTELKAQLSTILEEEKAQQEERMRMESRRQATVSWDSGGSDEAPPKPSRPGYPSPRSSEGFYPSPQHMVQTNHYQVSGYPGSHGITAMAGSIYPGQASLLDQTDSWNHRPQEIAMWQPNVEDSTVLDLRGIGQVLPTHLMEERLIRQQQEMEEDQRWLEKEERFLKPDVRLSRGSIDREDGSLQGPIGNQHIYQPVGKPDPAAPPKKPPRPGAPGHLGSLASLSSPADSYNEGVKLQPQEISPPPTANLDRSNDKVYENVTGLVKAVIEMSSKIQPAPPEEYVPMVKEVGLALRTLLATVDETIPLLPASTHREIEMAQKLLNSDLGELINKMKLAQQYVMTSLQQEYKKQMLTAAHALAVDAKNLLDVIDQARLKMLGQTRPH
Ecoli tolC: growth inhibitors of E. coli tolC mutant, primary screen, strain BW25113 ΔtolC::kan, 384-well; OD615; growth inhibition, % at 10 µM (by protocol); 65,000 tested, 2.2% active;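 active = growth inhibition at or above a cutoff equal to the mean over every tested compound plus 3 SD, cut at about 60% in these data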;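 also: growth measured after 20 h incubation at 37 °C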
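Test system: E. coli BW25113 ΔtolC::kan bacteria; incubation: 37 °C, 20 h exposure; medium: LB broth supplemented with 50 µg/mL kanamycin; read-out basis: percent growth inhibition; signal: A615 absorbance measurement; compound: 10 µM final, single dose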
Calb biofilm kill: clotrimazole potentiators killing Candida biofilms, primary screen, with clotrimazole, Alamar Blue; AID 834, 2007; inhibition, % at 6 µM; C. albicans biofilm + clotrimazole; 85,000 tested, 0.14% active;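 active = inhibition above 20%; inactive = inhibition below 20%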;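 also: preformed 24 hr biofilms exposed to compound for 48 hr; 0% = biofilm without compound and 100% = blank killed by clotrimazole plus chlorhexidine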
PTK2B oligo ant: antagonists of Pyk2 self-association, primary screen, Q293 cells, FERM NanoBiT luminescence, HTS. Protein-tyrosine kinase 2-beta (Homo sapiens), Q14289. hits give low values. z-score (the deposit names both 25 µM and 10 µM). 99,000 tested, 0.83% active;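 active = Z-score of -3 or lower, scaled per plate to the spread of control and sample wells; inactive = z-score above -3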;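 also: negative z-score means lost luminescence so less FERM oligomerization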
PostGolgi yeast: phenotypic screen on post-Golgi transport, primary screen; 98,000 tested, 0.9% active; post-Golgi transport phenotypic cell assay; inhibition, % at 10 µM;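 also: yeast cells grown in 1536-well plates; yeast grown about 18 h at 30C before absorbance read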
An asterisk follows results filed as active; x = no result given. In the library only some 6.9% were active in any assay of this set; here they are far more common. Rule as the data show it, unless noted: active = inhibition above about 30%; inactive = the rest.

SMILES	PostGolgi ctrl	FAK blocker	Ecoli tolC	Calb biofilm kill	PTK2B oligo ant	PostGolgi yeast
CCOC(=O)Cn1nc(-c2ccc(Cl)cc2)ccc1=O	36.5*	4.9	2.6	x	2.81	-4.0
CCOC(=O)c1[nH]c2cc3c(cc2c1NC(=O)CN1CC(C)CC(C)C1)OCO3 (centres undefined)	6.6	-0.6	-9.8	3.5	-0.53	6.0
COc1ccc(OC)c(C2CC(=O)N3CN(c4cccc(Cl)c4C)CSC3=C2C#N)c1 (centres undefined)	x	-2.9	11.4	3.2	x	x
COc1ccccc1CNc1ncnc2c1cnn2-c1ccccc1	x	x	60.5*	x	x	x
COc1cc2c(cc1OC)C(c1cccnc1)CC(=O)N2 (centres undefined)	5.2	4.1	-6.0	4.4	x	2.0
CCCC(c1nnnn1Cc1cccs1)N1CCN(c2nc3ccccc3s2)CC1 (centres undefined)	18.5	-2.7	28.9	5.2	-3.49*	47.1*
CN1CCN(C(=O)/C(=C\c2ccccc2)c2ccccc2)CC1	5.1	0.1	x	6.2	-0.54	-2.4
COc1ccc(-c2noc(C3CCCN(S(=O)(=O)c4cccc(Cl)c4C)C3)n2)cc1OC (centres undefined)	49.7*	4.8	14.6	-3.1	-0.58	22.1
O=C(Nc1ccc(SC(F)F)cc1)c1ccc2nccnc2c1	31.1*	-0.6	2.8	5.0	-0.56	-2.2
Cc1ccc(S(=O)(=O)N(C)Cc2ccc(-c3nnc4n3CCC4)cc2)cc1	32.8*	-0.1	8.6	9.7	-1.09	-0.6
CC(C)C(=O)N(c1ccc2oc(=O)sc2c1)S(=O)(=O)c1cccs1	18.7	-7.8	16.9	0.3	-0.44	-4.3
Clc1ccc2nc(SCc3nnc(-c4ccccc4)o3)[nH]c2c1	24.4	15.9	44.2	-1.3	-0.43	-7.5
CCOC(=O)c1cnc(SCCc2ccccc2)nc1N	22.6	2.0	x	4.2	-0.23	-5.8
CCCCN(CCCC)C(=O)CSc1nnc(-c2cc(OC)c(OC)c(OC)c2)o1	8.2	x	70.8*	5.2	-0.97	-7.0
O=c1[nH]c(=O)n(C2CCCCCC2)c(O)c1C=NCc1ccc(F)cc1	50.1*	8.3	98.5*	6.7	-1.67	1.1
COc1ccc(-c2noc(CSc3nnc(CCc4ccccc4)n3-c3ccccc3)n2)cc1OC	21.2	5.8	32.9	4.5	-1.2	18.7
COC(=O)c1ccc(Cl)c(NC(=O)CSc2ncn[nH]2)c1	30.7*	-0.6	8.1	6.9	-0.82	-2.6
Cc1ccc(OCc2nc(-c3ccccn3)no2)c(Br)c1	34.4*	-0.6	21.2	10.8	-0.34	-4.9
Cc1ccc(CN2CC34C=CC(O3)C(C(=O)NCc3ccc5c(c3)OCO5)C4C2=O)cc1 (centres undefined)	4.9	0.0	15.9	-0.8	-0.32	-1.9
Cc1c(-n2cc(C(=O)O)c(=O)c3cc(F)c(N4CCCC4)c(F)c32)c(=O)n(-c2ccccc2)n1C	x	x	-29.1	8.9	0.26	x
CC(=O)c1c(C)[nH]c(C(=O)COc2ccc(C#N)cc2)c1C	32.0*	-1.5	x	8.4	1.06	3.3
COc1ccc(-c2nc(-c3cccs3)c(-c3cccs3)[nH]2)cc1O	30.6*	12.4	96.8*	6.3	-0.45	-0.8
Cn1c(=O)n(CCCOc2ccc(Cl)cc2)c2ccccc21	49.1*	-2.1	62.4*	5.7	-0.03	5.3
Cc1occc1-c1nnc(SCC(N)=O)n1Cc1ccccc1	7.8	0.2	x	x	-0.1	2.6
O=C(CC1NC2CCCCC2NC1=O)Nc1ccc2c(c1)OCO2 (centres undefined)	8.8	-0.7	-17.8	4.2	0.9	-1.1
SMILES	PostGolgi ctrl	FAK blocker	Ecoli tolC	Calb biofilm kill	PTK2B oligo ant	PostGolgi yeast
O=[N+]([O-])c1ccc(/C=N/Nc2nc(-c3ccccc3)c3cc(Br)ccc3n2)o1	64.2*	5.9	x	x	-2.16	8.9
Cc1ccc(C2(C)NC(=O)N(CC(=O)NC(=O)NCCC(C)C)C2=O)cc1 (centres undefined)	-0.3	x	1.6	8.5	-1.04	-3.5
C/C=C/c1ccc(OCCCn2cncn2)c(OC)c1	2.8	1.7	1.1	2.3	-0.12	0.3
O=C(Cc1ccc2c(c1)OCCO2)c1c(O)cc(O)cc1O	1.5	0.0	13.7	7.5	0.03	4.5
Oc1ccc(Br)cc1-c1nc2cnccn2c1NC1CCCCC1	85.9*	3.6	x	4.3	-1.18	29.0
COc1ccc(CNC(=O)c2c(-c3cc(Cl)c(OC)c(Cl)c3)noc2C)cc1	3.3	-8.3	x	3.0	x	1.9
O=C(CNS(=O)(=O)c1ccccc1Br)OCC(=O)N1CCc2ccccc21	-5.5	1.1	x	x	0.37	4.3
